In ChEMBL document CHEMBL1795269, “Novel (E)-5-styryl-2,2'-bithiophene derivatives as ligands for β-amyloid plaques” (Eur J Med Chem, 2011) one finds Activity, Ki and inhibition data, which are given here for 30 compounds.

Activity calls are given as the source filed them. The calls are words filed in the database; no cut-off is given here.

The species entered for one assay is Mus musculus. Put plainly: Binding affinity to amyloid beta in APP/PS1 transgenic C57 mouse brain cortex at 5 uCi/100 uL after 30 mins by autoradiography. In kind it is tissue-based. Conditions: tested as the 125I-labelled form. The method in brief: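 Deparaffinized transgenic mouse brain sections incubated 30 min at room temperature with [125I]-labelled tracer (5 μCi/100 μL). Washed with saturated Li2CO3 in 40% EtOH for 3 min, then 40% EtOH for 3 min, then rinsed 30 s in water. Plaques checked afterwards by thioflavin-S (1 μM) fluorescence staining of the same sections.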
Take `Ic1ccc(/C=C/c2ccc(-c3cccs3)s2)cc1`: the result was Active.

As to `COc1ccc(/C=C/c2ccc(-c3ccc(I)s3)s2)cc1`, the outcome was Active.

Another assay is filed under the species Mus musculus. Put plainly: Binding affinity to amyloid beta in APP/PS1 transgenic C57 mouse brain at 1 uM after 10 mins by fluorescence assay. The assay is classed as tissue-based.
Conditions: not given
The essentials:
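Paraffin-embedded brain sections (10 μm) from APP/PS1 C57 transgenic mouse, deparaffinized through xylene and graded ethanol, then PBS (0.2 M, pH 7.4) 30 min. Sections incubated 10 min with compound (1 μM in 20% ethanol), washed with 50% ethanol and PBS. Confocal fluorescence read at excitation 405 nm, 505 nm long-pass. Plaques confirmed with thioflavin-S (1 μM) on adjacent sections.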
`O=[N+]([O-])c1ccc(/C=C/c2ccc(-c3ccc(Br)s3)s2)cc1`: the result was Active.

For `CN(C)c1ccc(/C=C/c2ccc(-c3ccc(Br)s3)s2)cc1`, the result was Active.

Regarding `CC(C)(C)c1ccc(/C=C/c2ccc(-c3cccs3)s2)cc1`, the outcome was Active.

For the compound `CN(C)c1ccc(/C=C/c2ccc(-c3cccs3)s2)cc1`, the outcome was Active.

Target in another assay: not listed separately
Put plainly: Displacement of [125I]-TZDM from amyloid beta 1 to 42 after 2 hrs by gamma counting.
Conditions: not given
The essentials:
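Aβ1-42 aggregated at 0.25 mg/mL in pH 7.4 buffer (10 mM sodium phosphate, 1 mM EDTA), 37 °C for 42 h with shaking. Fibrils (28 nM final) mixed with [125I]TZDM and inhibitor (10^-5 to 10^-10 M in EtOH) in PBS (0.2 M, pH 7.4). Incubated 2 h at 37 °C; nonspecific binding taken with 100 nM TZDM. Bound and free separated by vacuum filtration through glass fibre filters, washed with cold PBS containing 10% ethanol, then counted; Ki reported.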
Background: Displacement assays read how much labelled ligand stays bound in the presence of the test substance.
`Ic1ccc(/C=C/c2ccc(-c3cccs3)s2)cc1`: affinity was put at a Ki of 0.92 nM and the inhibition result is “Dose-dependent effect”.

Regarding `O=[N+]([O-])c1ccc(/C=C/c2ccc(-c3cccs3)s2)cc1`, the affinity corresponds to a Ki of 0.56 nM and the inhibition entry is “Dose-dependent effect”.

For the compound `COc1ccc(/C=C/c2ccc(-c3cccs3)s2)cc1`, the Ki – broadly, a dissociation constant, usually derived from enzyme kinetics or from competition with a known ligand – is 1.48 nM and the inhibition result was “Dose-dependent effect”.

Take `Clc1ccc(/C=C/c2ccc(-c3ccc(Br)s3)s2)cc1`: affinity was put at a Ki of 1.02 nM and the inhibition result was “Dose-dependent effect”.

In the case of `O=[N+]([O-])c1ccc(/C=C/c2ccc(-c3ccc(Br)s3)s2)cc1`, the Ki was found to be 0.1 nM and the inhibition entry is “Dose-dependent effect”.

With `Clc1ccc(/C=C/c2ccc(-c3ccc(I)s3)s2)cc1`, affinity was put at a Ki of 1.1 nM and the inhibition result is “Dose-dependent effect”.

As to `Cc1ccc(/C=C/c2ccc(-c3ccc(Br)s3)s2)cc1`, the Ki stood at 0.45 nM and the inhibition result is “Dose-dependent effect”.

For the compound `Brc1ccc(/C=C/c2ccc(-c3cccs3)s2)cc1`, the Ki came out at 0.99 nM and the inhibition entry is “Dose-dependent effect”.

In the case of `Brc1ccc(/C=C/c2ccc(-c3ccc(I)s3)s2)cc1`, the affinity, expressed as Ki, was 0.19 nM and the inhibition result is “Dose-dependent effect”.

Take `Fc1ccc(/C=C/c2ccc(-c3ccc(Br)s3)s2)cc1`: the affinity corresponds to a Ki of 0.81 nM and the inhibition result is “Dose-dependent effect”.

With `Cc1ccc(/C=C/c2ccc(-c3ccc(I)s3)s2)cc1`, affinity was put at a Ki of 0.8 nM and the inhibition result is “Dose-dependent effect”.

As for `COc1ccc(/C=C/c2ccc(-c3ccc(Br)s3)s2)cc1`, the affinity, expressed as Ki, was 0.72 nM and the inhibition result is “Dose-dependent effect”.

Turning to `COc1ccc(/C=C/c2ccc(-c3ccc(I)s3)s2)cc1`, the Ki worked out at 0.3 nM and the inhibition entry was “Dose-dependent effect”.

On to `CN(C)c1ccc(/C=C/c2ccc(-c3ccc(Br)s3)s2)cc1`, for which the Ki was found to be 0.36 nM and the inhibition entry was “Dose-dependent effect”.

As for `Nc1ccc(/C=C/c2ccc(-c3cccs3)s2)cc1`, the affinity, expressed as Ki, was 41 nM and the inhibition entry was “Dose-dependent effect”.

For the compound `C(=C\c1ccc(-c2cccs2)s1)/c1ccccc1`, the Ki was 4.78 nM and the inhibition result is “Dose-dependent effect”.

On to `CC(C)(C)c1ccc(/C=C/c2ccc(-c3ccc(Br)s3)s2)cc1`, for which the Ki was determined as 0.95 nM and the inhibition result is “Dose-dependent effect”.

Take `Brc1ccc(-c2ccc(/C=C/c3ccc(I)cc3)s2)s1`: the Ki was found to be 0.51 nM and the inhibition result was “Dose-dependent effect”.

`Cc1ccc(/C=C/c2ccc(-c3cccs3)s2)cc1`: the affinity corresponds to a Ki of 1.15 nM and the inhibition entry is “Dose-dependent effect”.

For `Fc1ccc(/C=C/c2ccc(-c3cccs3)s2)cc1`, the Ki came to 4.06 nM and the inhibition result was “Dose-dependent effect”.

On to `CC(C)(C)c1ccc(/C=C/c2ccc(-c3cccs3)s2)cc1`, for which the inhibition constant Ki was 0.73 nM and the inhibition entry is “Dose-dependent effect”.

On to `Oc1ccc(/C=C/c2ccc(-c3ccc(Br)s3)s2)cc1`, for which the Ki turned out to be 3.6 nM and the inhibition result was “Dose-dependent effect”.

For `Brc1ccc(/C=C/c2ccc(-c3ccc(Br)s3)s2)cc1`, the Ki was 0.22 nM and the inhibition result was “Dose-dependent effect”.

For `Ic1ccc(/C=C/c2ccc(-c3ccc(I)s3)s2)cc1`, the Ki was 0.63 nM and the inhibition result was “Dose-dependent effect”.

As for `Clc1ccc(/C=C/c2ccc(-c3cccs3)s2)cc1`, the affinity, expressed as Ki, was 0.74 nM and the inhibition entry is “Dose-dependent effect”.

`CC(C)(C)c1ccc(/C=C/c2ccc(-c3ccc(I)s3)s2)cc1`: the Ki is 1.58 nM and the inhibition entry is “Dose-dependent effect”.

Turning to `CN(C)c1ccc(/C=C/c2ccc(-c3cccs3)s2)cc1`, the Ki turned out to be 0.73 nM and the inhibition result was “Dose-dependent effect”.

As to `Fc1ccc(/C=C/c2ccc(-c3ccc(I)s3)s2)cc1`, the affinity, expressed as Ki, was 0.55 nM and the inhibition result is “Dose-dependent effect”.

On to `Ic1ccc(-c2ccc(/C=C/c3ccccc3)s2)s1`, for which the affinity, expressed as Ki, was 0.24 nM and the inhibition result was “Dose-dependent effect”.

As to `Brc1ccc(-c2ccc(/C=C/c3ccccc3)s2)s1`, the Ki amounted to 1.32 nM and the inhibition result is “Dose-dependent effect”.
